Results published in article PMC7415440 (Drug Design, Development and Therapy, 2020).

What was measured:
Multiple ascending dose = assay type: in vivo, human
Outline: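 Seven 1 h iv saline infusions every 12 h. Plasma sampled to 12 h after the first dose, predose at 60 and 72 h, then to 96 h; urine collected in 4–12 h intervals after the first and last doses. HPLC-MS/MS with deuterated internal standard; plasma range 10–30,000 ng/mL, urine 50–150,000 ng/mL. Noncompartmental analysis on actual sampling times; AUCτ by trapezoidal rule; CLR as Ae/AUClast.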

[1] = MAD study safety and tolerability assessment; assay type: in vivo, human; details: for Number of Subjects with AEs (%) / Number of Subjects with Drug Related AEs (% total): 6 subjects
Outline: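 Double-blind, placebo-controlled trial in healthy Korean males (active:placebo 6:2 per group), infused iv in normal saline over 1 h every 12 h, seven doses over 3.5 days, at 150, 300 or 450 mg. Subjects were in-house days 1–5, with follow-up 8 days after the last dose. Monitoring covered vital signs, 12-lead ECG, clinical labs, physical exams and AEs, with intensity and relationship to drug recorded.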

[2] = multiple iv 150 mg over 1 h every 12 h x7, n=6, mean (SD)
[3] = multiple iv 300 mg over 1 h every 12 h x7, n=6, mean (SD)
[4] = multiple iv 450 mg over 1 h every 12 h x7, n=6, mean (SD)
[5] = multiple iv, all doses 150-450 mg, Total n=18, mean (SD)
[6] = multiple iv doses, n=24, number of subjects [cases]

SMILES: CCOc1cc(CN2CCOCC2)cc2[nH]c(=O)c3c(c12)NCCC3.Cl.Cl.O.O [JPI-289]
- AUCτ,1st dose (Multiple ascending dose; [2]): 4766.06 (878.28) ng·h/mL
- AUCτ,ss (Multiple ascending dose; [2]): 7696.21 (1157.59) ng·h/mL
- Ae,1st dose (Multiple ascending dose; [2]): 3.98 (1.21) mg
- Ae,last dose (Multiple ascending dose; [2]): 5.48 (1.64) mg
- CLR,1st dose (Multiple ascending dose; [2]): 0.84 (0.21) L/h
- CLR,last dose (Multiple ascending dose; [2]): 0.73 (0.24) L/h
- CLss (Multiple ascending dose; [2]): 19.91 (3.37) L/h
- Cav,ss (Multiple ascending dose; [2]): 641.35 (96.47) ng/mL
- Cmax,1st dose (Multiple ascending dose; [2]): 1728.17 (353.61) ng/mL
- Cmax,ss (Multiple ascending dose; [2]): 2023.47 (460.41) ng/mL
- Observed AI (accumulation index) (Multiple ascending dose; [2]): 1.64 (0.21)
- Vd,ss (Multiple ascending dose; [2]): 112.20 (31.78) L
- Vz (Multiple ascending dose; [2]): 85.65 (17.01) L
- t1/2,eff (Multiple ascending dose; [2]): 1.88 (0.13) L
- t1/2z (Multiple ascending dose; [2]): 2.44 h
- AUCτ,1st dose (Multiple ascending dose; [3]): 14,809.79 (2793.29) ng·h/mL
- AUCτ,ss (Multiple ascending dose; [3]): 22,608.80 (5198.68) ng·h/mL
- Ae,1st dose (Multiple ascending dose; [3]): 11.74 (3.77) mg
- Ae,last dose (Multiple ascending dose; [3]): 13.87 (5.36) mg
- CLR,1st dose (Multiple ascending dose; [3]): 0.80 (0.25) L/h
- CLR,last dose (Multiple ascending dose; [3]): 0.61 (0.14) L/h
- CLss (Multiple ascending dose; [3]): 13.95 (3.63) L/h
- Cav,ss (Multiple ascending dose; [3]): 1884.07 (433.23) ng/mL
- Cmax,1st dose (Multiple ascending dose; [3]): 4747.25 (798.21) ng/mL
- Cmax,ss (Multiple ascending dose; [3]): 5658.20 (804.71) ng/mL
- Observed AI (accumulation index) (Multiple ascending dose; [3]): 1.52 (0.22)
- Vd,ss (Multiple ascending dose; [3]): 74.92 (11.18) L
- Vz (Multiple ascending dose; [3]): 67.95 (11.04) L
- t1/2,eff (Multiple ascending dose; [3]): 2.46 (0.67) L
- t1/2z (Multiple ascending dose; [3]): 2.74 h
- AUCτ,1st dose (Multiple ascending dose; [4]): 28,278.07 (6412.76) ng·h/mL
- AUCτ,ss (Multiple ascending dose; [4]): 50,840.74 (19,417.91) ng·h/mL
- Ae,1st dose (Multiple ascending dose; [4]): 25.66 (5.03) mg
- Ae,last dose (Multiple ascending dose; [4]): 40.71 (20.87) mg
- CLR,1st dose (Multiple ascending dose; [4]): 0.92 (0.16) L/h
- CLR,last dose (Multiple ascending dose; [4]): 0.77 (0.22) L/h
- CLss (Multiple ascending dose; [4]): 9.78 (3.11) L/h
- Cav,ss (Multiple ascending dose; [4]): 4236.73 (1618.16) ng/mL
- Cmax,1st dose (Multiple ascending dose; [4]): 8070.98 (1320.10) ng/mL
- Cmax,ss (Multiple ascending dose; [4]): 11,921.28 (1655.56) ng/mL
- Observed AI (accumulation index) (Multiple ascending dose; [4]): 1.76 (0.28)
- Vd,ss (Multiple ascending dose; [4]): 72.06 (8.72) L
- Vz (Multiple ascending dose; [4]): 63.02 (8.23) L
- t1/2,eff (Multiple ascending dose; [4]): 3.05 (0.97) L
- t1/2z (Multiple ascending dose; [4]): 3.5 h
- AUCτ,1st dose (Multiple ascending dose; [5]): 15,951.31 (10,623.66) ng·h/mL
- AUCτ,ss (Multiple ascending dose; [5]): 27,048.58 (21,404.87) ng·h/mL
- Ae,1st dose (Multiple ascending dose; [5]): 13.79 (9.86) mg
- Ae,last dose (Multiple ascending dose; [5]): 20.02 (19.40) mg
- CLR,1st dose (Multiple ascending dose; [5]): 0.85 (0.20) L/h
- CLR,last dose (Multiple ascending dose; [5]): 0.70 (0.21) L/h
- CLss (Multiple ascending dose; [5]): 14.54 (5.33) L/h
- Cav,ss (Multiple ascending dose; [5]): 2254.05 (1783.74) ng/mL
- Cmax,1st dose (Multiple ascending dose; [5]): 4848.80 (2800.32) ng/mL
- Cmax,ss (Multiple ascending dose; [5]): 6534.32 (4330.54) ng/mL
- Observed AI (accumulation index) (Multiple ascending dose; [5]): 1.64 (0.24)
- Vd,ss (Multiple ascending dose; [5]): 86.39 (26.65) L
- Vz (Multiple ascending dose; [5]): 72.21 (15.52) L
- t1/2,eff (Multiple ascending dose; [5]): 2.46 (0.81) L
- t1/2z (Multiple ascending dose; [5]): 2.89 h
- intensity of AEs ([1]; MAD): mild in intensity
- tolerability ([1]; MAD, dose range 150–450 mg): well tolerated
- total number of AEs ([1]; MAD, in seven subjects): 12
- Number of Subjects with AEs (%) ([1]; multiple iv doses 150 mg): 0 (0.0)
- Number of Subjects with Drug Related AEs (% total) ([1]; multiple iv doses 150 mg): 0 (0.0)
- Number of Subjects with AEs (%) ([1]; multiple iv doses 300 mg): 1 (16.7)
- Number of Subjects with Drug Related AEs (% total) ([1]; multiple iv doses 300 mg): 1 (16.7)
- Number of Subjects with AEs (%) ([1]; multiple iv doses 450 mg): 5 (83.3)
- Number of Subjects with Drug Related AEs (% total) ([1]; multiple iv doses 450 mg): 4 (66.7)
- Abdominal discomfort, Drug-Related [1, 6]: 0 [0]
- Abdominal discomfort, Not Related [1, 6]: 1 [1]
- Abdominal discomfort, Total [1, 6]: 1 [1]
- Bilirubin total increased, Drug-Related [1, 6]: 1 [1]
- Bilirubin total increased, Not Related [1, 6]: 0 [0]
- Bilirubin total increased, Total [1, 6]: 1 [1]
- Diarrhea, Drug-Related [1, 6]: 0 [0]
- Diarrhea, Not Related [1, 6]: 1 [1]
- Diarrhea, Total [1, 6]: 1 [1]
- Dizziness, Drug-Related [1, 6]: 2 [2]
- Dizziness, Not Related [1, 6]: 0 [0]
- Dizziness, Total [1, 6]: 2 [2]
- Fever, Drug-Related [1, 6]: 1 [1]
- Fever, Not Related [1, 6]: 0 [0]
- Fever, Total [1, 6]: 1 [1]
- Headache, Drug-Related [1, 6]: 2 [2]
- Headache, Not Related [1, 6]: 0 [0]
- Headache, Total [1, 6]: 2 [2]
- Heart rate increased, Drug-Related [1, 6]: 0 [0]
- Heart rate increased, Not Related [1, 6]: 0 [0]
- Heart rate increased, Total [1, 6]: 0 [0]
- Sinus tachycardia, Drug-Related [1, 6]: 1 [1]
- Sinus tachycardia, Not Related [1, 6]: 0 [0]
- Sinus tachycardia, Total [1, 6]: 1 [1]
- Stomatitis, Drug-Related [1, 6]: 1 [1]
- Stomatitis, Not Related [1, 6]: 0 [0]
- Stomatitis, Total [1, 6]: 1 [1]
- Urticaria, Drug-Related [1, 6]: 2 [2]
- Urticaria, Not Related [1, 6]: 0 [0]
- Urticaria, Total [1, 6]: 2 [2]
